ChEMBL document CHEMBL3526139, “Clinical pharmacokinetics, metabolism, and drug-drug interaction of carfilzomib” (Drug Metab Dispos, 2013)

What was measured:
Plasma [1] = assay: Drug metabolism in plasma of iv dosed human patient with relapsed and refractory hematological malignancies assessed as morpholino-hPhe metabolite formation administered on days 1, 2, 8, 9, 15 and 16 of 28-day cycle over 2 to 10 mins by LC-MS/MS analysis; assay type: ADME, organism-based; conditions: in vivo
[2] = Plasma clearance in human patient with relapsed solid tumor at 20 mg/m'2, iv administered on days 1, 2, 8, 9, 15 and 16 of 28-day cycle over 2 to 10 mins measured on day 16 of cycle 1 by LC-MS/MS analysis; assay type: ADME, organism-based
Summary of the method: (§1)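 Patients with relapsed solid tumors (n=3) received carfilzomib IV at 20 mg/m2. Plasma was sampled on Days 1 and 16 of Cycle 1 before dosing, at end of administration, and at 5, 15, 30 min and 1, 2, 4 h after. Samples underwent solid phase extraction and LC-MS/MS with d10-carfilzomib internal standard over 0.100–200 ng/mL. Parameters were derived noncompartmentally (constant IV infusion model) from actual elapsed time from infusion start.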

[3] = AUC last in human patient with relapsed solid tumor at 20 mg/m'2, iv administered on days 1, 2, 8, 9, 15 and 16 of 28-day cycle over 2 to 10 mins measured on day 16 of cycle 1 by LC-MS/MS analysis; assay type: ADME, organism-based; design: route intravenous, time 0 - last; conditions: plasma; summary of the method: as §1
[4] = AUC infinity in human patient with relapsed solid tumor at 20 mg/m'2, iv administered on days 1, 2, 8, 9, 15 and 16 of 28-day cycle over 2 to 10 mins measured on day 16 of cycle 1 by LC-MS/MS analysis; assay type: ADME, organism-based; design: time infinity, route intravenous; conditions: plasma; summary of the method: as §1
Cytochrome P450 2C19 = Cytochrome P450 2C19 (Homo sapiens, UniProt P33261); assay: Inhibition of CYP2C19 in human liver microsomes using S-mephenytoin as substrate after 5 mins by LC-MS/MS analysis; assay type: ADME
Sequence of Cytochrome P450 2C19 (P33261 whole entry): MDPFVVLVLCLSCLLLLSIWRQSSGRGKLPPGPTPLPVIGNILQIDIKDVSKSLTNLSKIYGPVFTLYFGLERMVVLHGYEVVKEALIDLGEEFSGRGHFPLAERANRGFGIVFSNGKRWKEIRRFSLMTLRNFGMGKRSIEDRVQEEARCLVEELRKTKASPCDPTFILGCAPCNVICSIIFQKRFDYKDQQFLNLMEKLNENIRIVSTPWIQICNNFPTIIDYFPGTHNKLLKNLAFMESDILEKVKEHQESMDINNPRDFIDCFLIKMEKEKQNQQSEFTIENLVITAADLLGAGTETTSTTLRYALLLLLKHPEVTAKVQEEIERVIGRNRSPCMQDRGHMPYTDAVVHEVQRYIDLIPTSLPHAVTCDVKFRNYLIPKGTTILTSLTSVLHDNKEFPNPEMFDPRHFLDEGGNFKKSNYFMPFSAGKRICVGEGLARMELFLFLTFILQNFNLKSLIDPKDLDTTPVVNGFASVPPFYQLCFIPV
Summary of the method: (§2)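 Pooled HLM from 16 donors were incubated at 37°C in duplicate with carfilzomib 0.01–10 µM and probe substrate at about its Km. Substrates were phenacetin, amodiaquine, diclofenac, S-mephenytoin, dextromethorphan, testosterone and midazolam. Protein was 0.1 mg/mL, or 0.05 mg/mL with midazolam. Reactions ran 5 min without preincubation, then were quenched with acetonitrile. Metabolites were measured by LC-MS/MS relative to 0.5% acetonitrile controls.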

Plasma [5] = assay: Drug metabolism in plasma of iv dosed human patient with relapsed and refractory hematological malignancies assessed as morpholino-hPhe-Leu-Phe-Leu-diol metabolite formation administered on days 1, 2, 8, 9, 15 and 16 of 28-day cycle over 2 to 10 mins by LC-MS/MS analysis; assay type: ADME, organism-based; conditions: in vivo
[6] = Drug excretion in urine of human multiple myeloma patient with normal renal function at 15 mg/m'2, iv on days 1, 2, 8, 9, 15 and 16 of 28-day cycle over 2 to 10 mins by LC-MS/MS analysis relative to total drug dose; assay type: ADME, organism-based; conditions: read-out: Drug excretion
Summary of the method: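 Urine was collected 0–5 h and 5–24 h after dosing on Cycle 1 Day 1, with acetonitrile added at 25% of sample volume. Carfilzomib and metabolites were quantified by LC-MS/MS (carfilzomib and M15 4.00–2000 ng/mL, M14 10.0–5000 ng/mL) and expressed as percent of dose.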

Cytochrome P450 2C9 [7] = target: T1, Cytochrome P450 2C9 (Homo sapiens, UniProt P11712); assay: Inhibition of CYP2C9 in human liver microsomes using diclofenac as substrate after 5 mins by LC-MS/MS analysis; assay type: ADME; summary of the method: as §2
Target sequence in this assay (P11712 whole entry): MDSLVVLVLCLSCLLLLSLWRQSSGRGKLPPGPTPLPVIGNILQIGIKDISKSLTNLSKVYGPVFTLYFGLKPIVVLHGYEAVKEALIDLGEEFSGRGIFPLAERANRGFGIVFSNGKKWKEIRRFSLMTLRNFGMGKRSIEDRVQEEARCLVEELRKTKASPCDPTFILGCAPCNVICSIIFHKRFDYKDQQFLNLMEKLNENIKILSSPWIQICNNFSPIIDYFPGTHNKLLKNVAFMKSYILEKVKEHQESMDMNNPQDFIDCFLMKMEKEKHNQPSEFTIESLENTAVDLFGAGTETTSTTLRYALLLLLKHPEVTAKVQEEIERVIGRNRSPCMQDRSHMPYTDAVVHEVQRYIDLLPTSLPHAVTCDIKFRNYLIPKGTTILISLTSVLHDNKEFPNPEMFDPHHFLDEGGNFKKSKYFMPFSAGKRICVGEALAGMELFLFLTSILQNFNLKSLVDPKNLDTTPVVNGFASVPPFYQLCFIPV

Cytochrome P450 2D6 = Cytochrome P450 2D6 (Homo sapiens, UniProt P10635); assay: Drug metabolism in pooled human hepatocytes assessed as disapperance rate at 1 uM by LC-MS/MS analysis in presence of 10 uM CYP2D6 inhibitor quinidine; assay type: ADME, cell-based, Hepatocyte
Sequence of Cytochrome P450 2D6 (P10635 whole entry, canonical isoform): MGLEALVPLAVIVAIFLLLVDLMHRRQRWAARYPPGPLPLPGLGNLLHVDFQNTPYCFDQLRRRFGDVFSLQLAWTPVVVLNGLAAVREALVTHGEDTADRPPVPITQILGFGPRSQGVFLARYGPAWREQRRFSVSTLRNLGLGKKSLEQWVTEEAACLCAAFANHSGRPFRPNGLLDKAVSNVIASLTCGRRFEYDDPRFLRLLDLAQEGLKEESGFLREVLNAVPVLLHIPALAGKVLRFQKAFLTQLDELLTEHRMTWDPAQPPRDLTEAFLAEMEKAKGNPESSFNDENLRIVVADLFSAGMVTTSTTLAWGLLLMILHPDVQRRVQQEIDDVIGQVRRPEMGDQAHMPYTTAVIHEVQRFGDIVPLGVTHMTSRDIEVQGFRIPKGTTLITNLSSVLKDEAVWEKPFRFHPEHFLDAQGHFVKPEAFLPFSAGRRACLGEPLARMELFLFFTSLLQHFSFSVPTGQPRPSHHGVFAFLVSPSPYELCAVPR
Summary of the method: (§3)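 Pooled human hepatocytes in suspension (~0.5 x 10^6 viable cells/mL) were incubated with 1 µM carfilzomib at 37°C under 5% CO2, with or without isoform-selective CYP chemical inhibitors. Reactions were quenched with acetonitrile at 0, 15, 30, 60 and 120 min. Carfilzomib was quantified by non-validated LC-MS/MS after protein precipitation.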

Cytochrome P450 2C9 [8] = target: T1, Cytochrome P450 2C9; assay: Drug metabolism in pooled human hepatocytes assessed as disapperance rate at 1 uM by LC-MS/MS analysis in presence of 10 uM CYP2C9 inhibitor sulfaphenazole
Target sequence in this assay (P11712 whole entry, looked up): as the sequence (P11712 whole entry) above

Cytochrome P450 3A [9] = target: T2, Cytochrome P450 3A (Homo sapiens, UniProt P08684+P20815+Q9HB55+P24462); assay: Time-dependent inhibition of CYP3A in human liver microsomes assessed as testosterone 6-hydroxylation using testosterone as substrate measured after 25-fold diution by LC-MS/MS analysis in presence of NADPH; assay type: ADME
Summary of the method: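 Pooled HLM (16 donors, mixed gender) preincubated in duplicate with carfilzomib 0, 0.5, 1, 3, 5 and 8 µM plus NADPH-generating system (1 mM NADP, 5 mM glucose-6-phosphate, 1 unit/mL G6PDH) for 0–30 min. Microsomal protein in preincubation: 2.5 mg/mL (testosterone) or 1.25 mg/mL (midazolam). Aliquots then diluted 25-fold into 50 mM potassium phosphate, 3 mM MgCl2, 1 mM EDTA, pH 7.4. Residual activity measured over 5 min with testosterone 200 µM or midazolam 40 µM plus NADPH-generating mixture, 37°C. KI and kinact derived.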

Cytochrome P450 3A [10] = target: T2, Cytochrome P450 3A; assay: Decrease in CYP3A activity in human hepatocytes assessed as 6-betahydroxytestosterone formation using testosterone as substrate incubated for 3 days prior to substrate challenge for 30 mins by LC-MS/MS analysis; assay type: ADME, cell-based, Hepatocyte; conditions: 0.5 h
Summary of the method: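 Hepatocytes from 3 donors were plated on collagen I and cultured 2 days, then treated 3 days with carfilzomib (0.1–2.5 µM), 0.08% DMSO, rifampicin 20 µM or β-naphthoflavone 20 µM, renewed daily. Cells were then incubated in serum-free medium in triplicate with testosterone 200 µM (CYP3A, 30 min, 6β-hydroxytestosterone) or phenacetin 100 µM (CYP1A2, 60 min, acetaminophenol). Products were measured by LC-MS/MS and expressed relative to DMSO.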

[11] = Drug excretion in urine of iv dosed human patient with relapsed and refractory hematological malignancies assessed as morpholino-hPhe metabolite formation administered on days 1, 2, 8, 9, 15 and 16 of 28-day cycle over 2 to 10 mins by LC-MS/MS analysis; assay type: ADME, organism-based; conditions: in vivo
[12] = AUC infinity in human patient with relapsed solid tumor at 20 mg/m'2, iv administered over 2 to 10 mins on days 1, 2, 8, 9, 15 and 16 of 28-day cycle measured on day 1 of cycle 1 by LC-MS/MS analysis; assay type: ADME, organism-based; design: route intravenous, time infinity; conditions: plasma; summary of the method: as §1
[13] = Plasma clearance in human patient with relapsed solid tumor at 20 mg/m'2, iv administered over 2 to 10 mins on days 1, 2, 8, 9, 15 and 16 of 28-day cycle measured on day 1 of cycle 1 by LC-MS/MS analysis; assay type: ADME, organism-based; summary of the method: as §1
[14] = Drug metabolism in pooled human hepatocytes assessed as disapperance rate at 1 uM by LC-MS/MS analysis; assay type: ADME, cell-based, Hepatocyte; summary of the method: as §3
[15] = Drug excretion in urine of iv dosed human patient with relapsed and refractory hematological malignancies assessed as morpholino-hPhe-Leu-Phe-Leu-diol metabolite formation administered on days 1, 2, 8, 9, 15 and 16 of 28-day cycle over 2 to 10 mins by LC-MS/MS analysis; assay type: ADME, organism-based; conditions: in vivo

Drug metabolism (Plasma [1]): metabolite_detected | clearance [2]: 2270 mL/min | AUC(0-t) [3]: 301 ng·h/mL | AUC(0-inf) [4]: 301 ng·h/mL | IC50 (Cytochrome P450 2C19): > 10 µM | Drug metabolism (Plasma [5]): metabolite_detected | dose excreted [6]: < 1% | IC50 (Cytochrome P450 2C9 [7]): > 10 µM | Drug metabolism (Cytochrome P450 2D6): 0.013 min⁻¹ | Drug metabolism (Cytochrome P450 2C9 [8]): 0.0073 min⁻¹ | inhibition (INH) (Cytochrome P450 3A [9]): Active | inhibition (INH) (Cytochrome P450 3A [10]): Dose-dependent effect | Drug excretion [11]: metabolite_detected | AUC(0-inf) [12]: 238 ng·h/mL | clearance [13]: 2430 mL/min | Drug metabolism [14]: 0.015 min⁻¹ | Drug excretion [15]: metabolite_detected
Structure (SMILES): CC(C)C[C@H](NC(=O)[C@H](CCc1ccccc1)NC(=O)CN1CCOCC1)C(=O)N[C@@H](Cc1ccccc1)C(=O)N[C@@H](CC(C)C)C(=O)[C@@]1(C)CO1 [CARFILZOMIB]
